Reference: ChEMBL document CHEMBL1123394, “Systematic synthesis and biological evaluation of alpha- and beta-D-xylofuranosyl nucleosides of the five naturally occurring bases in nucleic acids and related analogues” (J Med Chem, 1986)
Converted amounts (≈) assume the structure as drawn.

How the values were obtained:
Mus musculus [1] = test: Toxicity of compound against mice was determined at a concentration of 750 mg/kg; assay type: organism-based; set-up: dose 750 mg/kg; conditions: in vivo
Method in brief: (§1)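 Swiss mice (20-24 g) received a single intraperitoneal dose of 100-2,000 mg/kg. Compound was suspended in distilled water containing 0.2 g Tween 80 and 0.2 g (carboxymethyl)cellulose per 100 mL. Mice were followed for 14 days for acute toxicity.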

Mus musculus [2] = test: Toxicity of compound against mice was determined at a concentration of 2000 mg/kg; assay type: organism-based; set-up: dose 2000 mg/kg; conditions: in vivo; method in brief: as §1
Mus musculus [3] = test: Efficacy expressed as number of surviving mice infected with herpetic encephalitis at dose of 0 mg/kg; assay type: functional
Mus musculus [4] = test: Toxicity of compound against mice was determined at a concentration of 100 mg/kg; assay type: organism-based; set-up: dose 100 mg/kg; conditions: in vivo; method in brief: as §1
Mus musculus [5] = test: Toxicity of compound against mice was determined at a concentration of 1200 mg/kg; assay type: organism-based; set-up: dose 1200 mg/kg; conditions: in vivo; method in brief: as §1
Mus musculus [6] = test: Toxicity of compound against mice was determined at a concentration of 250 mg/kg; assay type: organism-based; set-up: dose 250 mg/kg; conditions: in vivo; method in brief: as §1
Vero [7] = test: Antiviral activity was measured against Coxsackie virus B4 in african green monkey kidney (Vero B) cells.; assay type: functional; conditions: Chlorocebus sabaeus
Method in brief: (§2)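 Inhibition of virus-induced cytopathogenicity scored in cell culture monolayers. Test compounds dissolved in growth medium at 100, 10, or 1 μg/mL or less.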

Vero [8] = test: Antiviral activity was measured against forest virus in african green monkey kidney (Vero B) cells.; assay type: functional; conditions: Chlorocebus sabaeus; method in brief: as §2
[9] = Concentration required to reduce RNA synthesis in primary rabbit kidney cells using [3H-5]-Urd incorporation; assay type: functional; conditions: Oryctolagus cuniculus, read-out: ID50 (the source's name)
Method in brief: (§3)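 Primary rabbit kidney cells with compounds in growth medium at 100, 10, or 1 μg/mL or less. Cell number and incorporation of [3H-methyl]dThd (DNA), [3H-5]Urd (RNA) or [3H2-4,5]leucine (protein) measured. ID50 taken as the dose giving 50% reduction in cell number or in DNA, RNA or protein synthesis.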

[10] = Concentration required to reduce DNA synthesis in primary rabbit kidney cells using [3H-Methyl]-dThd incorporation; assay type: functional; conditions: Oryctolagus cuniculus, read-out: ID50 (the source's name); method in brief: as §3
[11] = Antiviral activity was measured against Vaccinia virus in rabbit kidney cells.; assay type: functional; conditions: Oryctolagus cuniculus
Method in brief: (§4)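 Inhibition of virus-induced cytopathogenicity in cell culture. Compounds were dissolved in growth medium at 100, 10 or 1 μg/mL or less.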

WI-38 [12] = test: Antiviral activity was measured against Rhino virus-9 in human diploid (WI-38) cells.; assay type: functional; method in brief: as §2
[13] = dose required to reduce primary rabbit kidney cell growth; assay type: functional; conditions: Oryctolagus cuniculus, read-out: ID50 (the source's name); method in brief: as §3
[14] = Antiviral activity was measured against Herpes simplex virus (HSV-1 KOS) in rabbit kidney cells.; assay type: functional; conditions: Oryctolagus cuniculus; method in brief: as §4
Vero [15] = test: Antiviral activity was measured against Reo virus-1 in african green monkey kidney (Vero B) cells.; assay type: functional; conditions: Chlorocebus sabaeus; method in brief: as §2
[16] = Antiviral activity was measured against Herpes simplex virus (HSV-2 G) in rabbit kidney cells.; assay type: functional; conditions: Oryctolagus cuniculus; method in brief: as §2
[17] = Concentration required for microscopically detectable alteration of the normal cell morphology in PRK cells.; assay type: functional; conditions: Oryctolagus cuniculus
Method in brief: (§5)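 Host-cell morphology inspected microscopically for detectable alteration, with compounds in growth medium at up to 200 or 400 μg/mL.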

Vero [18] = test: Concentration required for microscopically detectable alteration of the normal cell morphology in Vero B cells.; assay type: functional; conditions: Chlorocebus sabaeus; method in brief: as §5
Mus musculus [19] = test: Efficacy expressed as number of surviving mice infected with herpetic encephalitis at dose of 150 mg/kg; assay type: functional
Method in brief: (§6)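 Young mice (10 g) were inoculated intracerebrally with 0.03 mL of herpes simplex virus suspension containing ca. 4 CCID50. Compound was given at 75 or 150 mg/kg per day as two daily intraperitoneal injections for 4 days. Read-out was the number of surviving mice.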

Mus musculus [20] = organism: Mus musculus; test: Efficacy expressed as number of surviving mice infected with herpetic encephalitis at dose of 75 mg.kg; assay type: functional; method in brief: as §6
WI-38 [21] = test: Antiviral activity was measured against Rhino virus-1A in human diploid (WI-38) cells.; assay type: functional; method in brief: as §2
[22] = Concentration required to reduce protein synthesis in primary rabbit kidney cells usingi [3H2-4,5]leucine incorporation; assay type: functional; conditions: Oryctolagus cuniculus, read-out: ID50 (the source's name); method in brief: as §3
HeLa [23] = test: Antiviral activity was measured against vesicular stomatitis virus in HeLa cells.; assay type: functional; conditions: Homo sapiens; method in brief: as §4
Vero [24] = test: Antiviral activity was measured against Sindbis virus in african green monkey kidney (Vero B) cells.; assay type: functional; conditions: Chlorocebus sabaeus; method in brief: as §2
WI-38 [25] = test: Concentration required for microscopically detectable alteration of the normal cell morphology in Wi-38 cells.; assay type: functional; conditions: Homo sapiens; method in brief: as §5
HeLa [26] = test: Concentration required for microscopically detectable alteration of the normal cell morphology in HeLa cells.; assay type: functional; conditions: Homo sapiens; method in brief: as §5
HeLa [27] = test: Antiviral activity was measured against Coxsackie virus B4 in HeLa cells.; assay type: functional; conditions: Homo sapiens; method in brief: as §4
Vero [28] = test: Antiviral activity was measured against Parainfluenza virus-3 in african green monkey kidney (Vero B) cells.; assay type: functional; conditions: Chlorocebus sabaeus; method in brief: as §2
[29] = Antiviral activity was measured against Vesicular stomatitis virus in rabbit kidney cells.; assay type: functional; conditions: Oryctolagus cuniculus; method in brief: as §4
[30] = Dose required to reduce primary rabbit kidney cell growth; assay type: functional; conditions: Oryctolagus cuniculus, read-out: ID50 (the source's name); method in brief: as §3

Compound	No. of dead mice (Mus musculus [1])	No. of dead mice (Mus musculus [4])	No. of dead mice (Mus musculus [6])	MCC (Vero [7]) [µg/mL]	MCC (Vero [8]) [µg/mL]	MCC (WI-38 [12]) [µg/mL]	MCC [14] [µg/mL]	MCC (Vero [15]) [µg/mL]	MCC [16] [µg/mL]	MCC [17] [µg/mL]	MCC (Vero [18]) [µg/mL]	MCC (WI-38 [21]) [µg/mL]	MCC (Vero [24]) [µg/mL]	MCC (WI-38 [25]) [µg/mL]	MCC (HeLa [26]) [µg/mL]	MCC (HeLa [27]) [µg/mL]	MCC (Vero [28]) [µg/mL]	also measured
Nc1nc2c(ncn2COCCO)c(=O)[nH]1 [ACYCLOVIR]	1	0	0															No. of dead mice (Mus musculus [2]): 7; Efficacy (Mus musculus [3]): 0 mg/kg; No. of dead mice (Mus musculus [5]): 7
Nc1ncnc2c1ncn2[C@@H]1O[C@H](CO)[C@@H](O)[C@@H]1O [VIDARABINE]	0	0	0	> 100	> 100	> 100	20	150	10	≥ 200	≥ 200	> 100	> 100	≥ 100	≥ 200	> 100	150	No. of dead mice (Mus musculus [2]): 0; IC50 [9]: 15 mg/L (≈ 56.1 µM); IC50 [10]: 31 mg/L (≈ 116 µM); MCC [11]: 2 µg/mL; IC50 [13]: 27 mg/L (≈ 101 µM); Efficacy (Mus musculus [3]): 0 mg/kg; Efficacy (Mus musculus [19]): 0 mg/kg; Efficacy (Mus musculus [20]): 0 mg/kg; IC50 [22]: > 200 mg/L; MCC (HeLa [23]): 150 µg/mL; No. of dead mice (Mus musculus [5]): 0; MCC [29]: 70 µg/mL
Nc1nc(S)c2ncn(C3O[C@H](CO)[C@H](O)[C@H]3O)c2n1 (some centres undefined)				> 200	> 200	> 200	> 400	> 200	> 400	> 400	≥ 200	> 200	> 200	≥ 400	≥ 200	> 200	> 200	
Cc1cn([C@@H]2O[C@H](CO)[C@@H](O)[C@H]2O)c(=O)[nH]c1=O				> 400	> 400	> 400	> 400	> 400	> 400	> 400	> 400	> 400	> 400	> 400	> 400	> 400	> 400	
Nc1ncnc2c1ncn2C1O[C@H](CO)[C@H](O)[C@H]1O (some centres undefined)				> 400	> 400	> 40	> 400	> 400	> 400	> 400	> 400	> 400	> 400	> 400	> 400	> 400	> 400	
Nc1nc2c(ncn2[C@@H]2O[C@H](CO)[C@H](O)[C@H]2O)c(=O)[nH]1	8	2	5															
Nc1ccn([C@@H]2O[C@H](CO)[C@@H](O)[C@@H]2O)c(=O)n1 [CYTARABINE]																		IC50 [9]: 0.03 mg/L (≈ 0.123 µM); IC50 [10]: 0.05 mg/L (≈ 0.206 µM); IC50 [22]: > 200 mg/L; IC50 [30]: 0.04 mg/L (≈ 0.164 µM)
